Results from different studies.
EGFR: Epidermal growth factor receptor (EGFR, Homo sapiens, UniProt P00533)
EGFR L858R/T790M: Epidermal growth factor receptor (EGFR, Homo sapiens, UniProt P00533, L858R/T790M)

Cn1cc(-c2cc(F)cc(N3CCn4c(cc5c4CCCC5)C3=O)c2CO)cc(Nc2ccc(N3CCN(C4COC4)CC3)cn2)c1=O — inhibition (EGFR; enzyme activity; inhibitor; 0.1 µM): 7%
Cc1nn(C)cc1-c1nc2c(N3CCN(Cc4ccc(Cl)cc4)CC3)c(Cl)cnc2[nH]1 — remaining binding (Epidermal growth factor receptor (EGFR, Homo sapiens, UniProt P00533, T790M); binding; competition with immobilised ligand; 1 µM): 82%
Nc1ncc(-c2nc(N3CCOCC3)nc(N3CCOCC3)n2)c(C(F)F)n1 — remaining binding (Epidermal growth factor receptor (EGFR, Homo sapiens, UniProt P00533, L861Q); cell-free assay; competition with immobilised ligand; 10 µM): 77%
CC(C)(C)c1cc(C=C(C#N)C#N)cc(Br)c1O — remaining activity (EGFR; enzyme activity; inhibitor; 0.5 µM): 106%
C#Cc1n[nH]c2c(-c3cn([C@@H](C)c4ccccn4)c(=O)[nH]c3=O)cc(F)cc12 — inhibition (EGFR L858R/T790M; enzyme activity; inhibitor; 0.1 µM): -3.6%
c1ccc(C(NCCNC(c2ccccc2)c2ccccc2)c2ccccc2)cc1 — inhibition (EGFR; enzyme activity; inhibitor; 10 µM): -8%
COc1ccc2c(c1)/C(=C/c1cnc[nH]1)C(=O)N2 — remaining signal (EGFR; cell-free assay; 0.5 µM): 99.4%
Cn1cncc1[C@](O)(COc1ccc(C#N)cc1-c1ccc(OC(F)(F)F)cc1)c1ccc(C#N)cc1 — remaining binding (Epidermal growth factor receptor (EGFR, Homo sapiens, UniProt P00533, del747-752/P753S); cell-free assay; competition with immobilised ligand; 1 µM): 76%
CC(C)[C@@H]1NC(=O)[C@H](C)NC(=O)[C@H](C)NC(=O)[C@H](Cc2ccc(O)cc2)NC(=O)[C@H](Cc2ccc(O)cc2)NC(=O)[C@H](Cc2ccccc2)NC(=O)[C@@H](Cc2ccc(O)cc2)NC(=O)CSC[C@@H](C(=O)NCC(N)=O)NC(=O)[C@H](C)NC(=O)[C@H](CCCNC(=N)N)NC(=O)[C@H](CCCNC(=N)N)NC(=O)[C@H](Cc2ccc(O)cc2)NC(=O)[C@H](C(C)C)NC(=O)[C@H](C(C)C)NC(=O)[C@H](CC(N)=O)NC1=O — kon (EGFR; binding; SPR): 38800 M⁻¹ s⁻¹
COc1ncccc1-c1cnn2ccc(N3CCN(C(=O)OC(C)C)CC3)nc12 — remaining binding (EGFR; binding; competition with immobilised ligand; 1 µM): 89%
N#CC1(c2ccccn2)CCN(Cc2cc(C(=O)O)c(=O)n3ccccc23)CC1 — remaining binding (EGFR; cell-free assay; competition with immobilised ligand; 1 µM): 83%
C[C@H](C(=O)N[C@H]1COc2ccccc2[C@@H]1S(C)(=O)=O)c1ccc(F)cc1 — inhibition (EGFR; enzyme activity; inhibitor; 10 µM): 1%
C#Cc1n[nH]c2c(-c3cn([C@@H](C)c4ccccc4)c(=O)[nH]c3=O)cc(F)cc12 — inhibition (EGFR L858R/T790M; enzyme activity; inhibitor; 0.1 µM): -4.9%
